Assay outcomes: PubChem, several laboratories
Scp-1 inhibitor = inhibitors of human Scp-1 phosphatase; inhibition, % at 20 µM; Recombinant Scp1, phosphopeptide, malachite green phosphate absorbance; Q9GZU7; AID 493091; 340,000 compounds, 0.88% hits;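 active = inhibition above about 50% at 20 µM, limit read from the data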;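 note: plate controls were DMSO wells with enzyme for no effect and wells lacking enzyme for full effect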
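Assay system: SCP-1 catalytic fragment, aa 76-261 | Buffer or medium: Tris acetate buffer pH 5.5 with MgCl2 and Tween-20 | Compound: One concentration, 20 µM, with 1.0% DMSO | Also added: Phospho 17-mer peptide substrate | Signal: Absorbance at 630 nm | Incubation: 45 min enzyme reaction at room temperature | Measure: % inhibition of SCP-1 phosphate liberation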
PP5 primary = PP5 (human) phosphatase inhibition; P53041; purified PP5c, OMFP substrate fluorescence; inhibition, % at 6.7 µM; 320,000 compounds, 0.18% hits; AID 1987;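 active = inhibition above the campaign's mean inhibition across all tested compounds plus 3 SD, cut at about 9.5% in these data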;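 note: 0% = DMSO only and 100% = 100 µM cantharidin control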
PP1 counter = blocks human PP1-alpha phosphatase, a PP5 counter-screen; P62136; purified PP1alpha, OMFP fluorescence; inhibition, % at 6.7 µM; 320,000 compounds, 0.9% hits; AID 2235;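 active = inhibition above the mean inhibition of all tested compounds plus 3 SD, computed separately for each screening campaign, cut at about 15% in these data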
LMPTP block = LMPTP (human) inhibition; 360,000 compounds, 0.22% hits; recombinant LMPTP-A, OMFP fluorogenic substrate, fluorescence intensity; P24666; AID 651560; inhibition, % at 20 µM;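 active = compounds that cut the enzyme signal by at least half of the control window in the single-dose screen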;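 note: plate controls were DMSO wells with enzyme plus substrate for no effect and substrate without enzyme for full effect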
Target sequence (P24666 whole entry, looked up): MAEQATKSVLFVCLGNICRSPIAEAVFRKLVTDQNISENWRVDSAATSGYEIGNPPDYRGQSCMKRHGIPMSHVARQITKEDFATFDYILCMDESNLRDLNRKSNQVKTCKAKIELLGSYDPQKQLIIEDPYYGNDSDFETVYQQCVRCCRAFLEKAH
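Test system – LMPTP-A enzyme · Amount – LMPTP-A at 0.625 nM final in the reaction · Buffer or medium – Bis-Tris pH 6.0, DTT, detergent · Reagent – OMFP 400 µM · Doses – single 20 µM dose · Schedule – reaction 50 min, room temperature, dark · Detection – fluorescence intensity of OMFP turnover product · Evaluation – percent inhibition versus substrate-only and uninhibited controls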
STEP block = blocks human striatal-enriched tyrosine phosphatase; recombinant STEP, OMFP fluorogenic substrate, fluorescence; inhibition, % at 20 µM; 360,000 compounds, 0.25% hits; AID 588621;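 active = inhibition at 20 µM, scaled per plate between control wells, above about 37%, limit read from the data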;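 note: 0% = DMSO with enzyme and substrate and 100% = substrate only without enzyme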
Target sequence (P54829 whole entry, looked up): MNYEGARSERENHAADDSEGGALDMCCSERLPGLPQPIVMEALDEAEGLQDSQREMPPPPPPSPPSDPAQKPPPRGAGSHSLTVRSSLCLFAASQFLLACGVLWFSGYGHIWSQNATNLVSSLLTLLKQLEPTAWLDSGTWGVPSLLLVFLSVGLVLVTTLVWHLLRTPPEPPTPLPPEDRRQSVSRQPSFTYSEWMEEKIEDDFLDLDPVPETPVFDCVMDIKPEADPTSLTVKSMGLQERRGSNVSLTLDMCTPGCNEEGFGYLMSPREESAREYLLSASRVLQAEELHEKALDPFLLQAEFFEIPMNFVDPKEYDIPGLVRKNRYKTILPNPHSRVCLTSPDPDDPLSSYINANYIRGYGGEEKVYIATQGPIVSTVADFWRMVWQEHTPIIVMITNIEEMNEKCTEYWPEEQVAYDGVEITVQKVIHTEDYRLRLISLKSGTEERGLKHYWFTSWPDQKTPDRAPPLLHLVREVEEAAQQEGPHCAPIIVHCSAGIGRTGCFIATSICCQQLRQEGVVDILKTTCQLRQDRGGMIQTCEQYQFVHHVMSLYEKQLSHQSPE
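System: STEP phosphatase, cell-free reaction; Buffer or medium: Bis-Tris pH 6.0 buffer with DTT, detergent; Incubation: 20 min at room temperature, dark; Measured by: fluorescence, 480/540 nm.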
Scp-1 conf = confirmation of human Scp-1 phosphatase inhibitors; shares compounds with Scp-1 inhibitor; recombinant SCP-1 catalytic domain, phosphate release, malachite green absorbance; inhibition, % at 20 µM; 2,500 compounds, 61% hits;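 note: plate controls were DMSO with enzyme for no effect and buffer wells lacking enzyme for full effect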
MG interference = interferes with malachite green readout, flagging false Scp-1 hits; AID 540313; 2,500 tested, under 10 active; Colorimetric interference counterscreen, malachite green absorbance 630 nm; apparent inhibition (interference), % at 20 µM; shares compounds with Scp-1 inhibitor;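 note: compounds added after enzyme reaction finished so only phosphate colour detection is probed; plate controls were DMSO wells with completed Scp-1 reaction for no effect and substrate wells lacking enzyme for full effect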
Scp1 DSF = validation of human Scp-1 inhibitors by thermal shift binding; shares compounds with Scp-1 inhibitor; Recombinant SCP1, Sypro Orange thermal shift Tm; thermal shift relative to vanadate control, % at 40 µM; 1,500 compounds, 25% hits; AID 540329;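 active = substances whose mean melting-temperature shift, as a percentage of the reference inhibitor's shift, reaches about 5.3%, limit read from the data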;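 note: 0% = Tm of DMSO wells and 100% = Tm with sodium orthovanadate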
An asterisk follows results filed as active; x = not tested or not shown. The list is not random: actives were taken first. Their share in the collection is about 1.9%.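 Rule for the calls, unless noted: active = inhibition of at least 30% at 20 µM; inactive = the rest.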

SMILES	Scp-1 inhibitor	PP5 primary	PP1 counter	LMPTP block	STEP block	Scp-1 conf	MG interference	Scp1 DSF
CCN1C(=O)c2ccccc2Sc2ccc(C(=O)O)cc21	-12.8	-0.5	1.6	-1.5	-1.7	x	x	x
CCOc1ccc(NC(=O)CN(C)C(=O)CCCOc2ccc(Br)cc2)cc1OCC	-9.5	1.5	3.0	0.3	1.5	x	x	x
COC(=O)/C(C(C)=O)=C(\C=C\N(C)C)N(C)C	-3.8	-0.2	-2.9	-0.6	0.7	x	x	x
CSc1n[nH]c(NCc2ccc(C)cc2)n1	55.1*	1.4	-1.9	-0.1	-3.3	-7.1	-11.7	x
Cc1ccc(SCCc2cc[n+](CC(=O)c3ccccc3)cc2)cc1	-0.4	-1.7	-2.7	4.3	-1.2	x	x	x
COc1ccc(NS(=O)(=O)c2cccc(C(=O)NNC(=O)c3cccn3C)c2)cc1	62.6*	0.5	2.7	2.5	-1.7	64.8*	-9.5	6.8*
Cc1ccsc1/C=N/NC(=O)C(=O)NCC(C)C	-6.2	0.2	-1.6	-0.7	-3.9	x	x	x
CN(CC(=O)N1CCN(c2ccccc2F)CC1)S(=O)(=O)c1cnc[nH]1	-5.2	0.4	-1.5	-1.1	0.2	x	x	x
CCOC(=O)c1ccc(NC(=O)CSc2nnc(-c3cccs3)n2C)cc1	105.0*	-0.7	-3.5	-1.3	-0.5	-2.5	-5.7	x
COCC(C)n1c(C)cc(C(=O)COC(=O)c2c(NC(C)=O)sc(C)c2C)c1C (stereo not drawn)	80.1*	3.3	-1.8	32.8	35.0	42.1*	-4.3	-8.6
COc1ccc(/C=N/NC(=O)c2ccc(COCC(F)(F)C(F)F)cc2)cc1	-1.3	1.1	2.5	-2.2	-0.7	x	x	x
Cc1ccc(O)c(C(=O)c2cnn(C(=O)COc3ccc(Cl)cc3)c2)c1	82.2*	-0.2	0.8	24.9	31.7	73.0*	-12.6	-15.2
Cc1ccc(-c2cc(C(=O)NCc3ccc4c(c3)OCO4)[nH]n2)c(O)c1C	-20.1	3.1	4.3	3.9	0.7	x	x	x
Cc1nnc(N2C(=O)c3oc4ccccc4c(=O)c3C2c2ccco2)s1 (stereo not drawn)	60.0*	2.9	-5.9	0.4	4.4	42.4*	-1.0	0.5
COc1ccc(/C=C2\C(=O)NCC(=O)N2C)cc1	89.3*	0.2	-1.1	-3.0	-1.9	-12.9	-15.1	x
C[N+]1(CC2COC3(CCCCC3)O2)CCCCC1 (stereo not drawn)	107.9*	2.1	-2.8	0.6	-1.3	74.9*	-20.8	-15.8
Cc1cccc(N2CCN(C(=O)CCS(=O)(=O)c3ccc(Br)cc3)CC2C)c1 (stereo not drawn)	83.9*	3.6	-0.7	0.4	3.4	73.7*	-5.7	-0.9
COc1ccc(N2CCN(C(=O)CN(C)S(=O)(=O)c3cnc[nH]3)CC2)cc1	53.6*	-0.4	-3.3	0.9	-1.1	-17.8	-15.6	x
COc1ccc(C(CC(=O)O)n2cnnn2)cc1 (stereo not drawn)	1.4	-0.4	0.1	-1.5	-2.9	x	x	x
C=C(CN(C)C)C(=O)c1ccc(C)cc1C	-0.3	x	x	-1.6	-2.5	x	x	x
Cc1ccc(-c2nc3s/c(=C\c4ccco4)c(=O)n3n2)cc1	66.6*	0.6	-0.4	4.4	4.6	49.5*	-6.8	4.5
CN(C)c1ccc(/C=N/N=C/c2ccccc2O)cc1	-2.7	-0.2	-0.5	-0.4	-0.1	x	x	x
Cc1cccc(NC(=O)CN2C(=O)S/C(=C\c3ccc(-c4cccc(C(=O)O)c4C)o3)C2=O)c1	77.5*	2.5	-2.4	x	x	80.8*	-7.6	8.1*
O=C(N/N=C/c1cc(Br)c(O)c(Br)c1O)c1ccc2c(c1)OCCO2	7.0	1.1	0.9	-0.9	6.6	x	x	x
Cc1nc(NC(=O)COC(=O)C2CC2C)c(Cl)cc1Cl (stereo not drawn)	51.1*	x	x	-0.1	0.3	-3.5	-16.2	x
SMILES	Scp-1 inhibitor	PP5 primary	PP1 counter	LMPTP block	STEP block	Scp-1 conf	MG interference	Scp1 DSF
O=C(COc1ccc(F)cc1)Nc1nnc(-c2ccncc2)s1	2.7	0.3	-2.2	-0.2	0.0	x	x	x
CN(C(=O)c1cc2c(=O)n3ccccc3nc2n1C)C1CCCCC1	80.0*	-1.9	-4.5	0.6	0.6	-17.2	-13.6	x
O=C(CSc1cccc[n+]1[O-])N1CCCCCC1	-3.5	-0.8	-2.9	-0.8	3.9	x	x	x
Cc1oc(/N=C/c2cccc3ccccc23)c(C#N)c1C	65.3*	-3.1	4.0	0.6	1.9	-11.1	-8.2	x
Cc1ccc(/C=c2\sc3nc(-c4ccccc4Br)nn3c2=O)o1	91.9*	2.0	-2.8	35.4	10.6	61.4*	-20.6	9.2*
COc1cc(NCCCn2ccc(NC(=O)OCc3ccccc3)nc2=O)cc(OC)c1OC	-10.9	x	x	-0.6	-0.9	-7.4	-8.2	x
CN(C)S(=O)(=O)c1cccc(C(=O)OCC(=O)c2ccc3c(c2)NC(=O)CO3)c1	-5.5	3.0	0.6	1.4	0.7	x	x	x
CCCCCc1nnc(NC(=O)Cc2cccs2)s1	68.5*	3.0	-0.3	6.0	9.0	85.3*	1.4	6.3*
COc1ccc(/C=N/Nc2ncc(Br)cn2)c(OC)c1	57.3*	0.6	2.6	11.3	15.4	37.5*	2.5	-17.4
CC(C)c1nc(N2CCN(C(=O)c3ccccc3)CC2)c(C#N)c2c1COC(C)(C)C2	-5.0	5.7	-1.7	0.9	-0.1	x	x	x
COc1ccc(N2CCN(C(=O)c3ccc4c(=O)n(Cc5ccc6c(c5)OCO6)c(=O)[nH]c4c3)CC2)cc1	5.5	1.1	0.7	0.0	0.8	x	x	x
Clc1nssc1=Nc1nncs1	2.4	-2.7	-2.1	33.4	20.2	x	x	x
Cc1ccn2c(=O)nc(SCC(=O)NCc3ccccc3)nc2c1	86.6*	0.7	4.5	16.0	-0.9	60.8*	-12.9	5.7*
Cc1ccccc1N1CCN(C2=NC(=O)/C(=C\c3cccs3)S2)CC1	-4.0	0.5	11.1	7.7	2.7	x	x	x
CCC(C)c1ccccc1NC(=O)c1cccc(-n2cnnn2)c1 (stereo not drawn)	72.9*	x	x	0.1	-2.6	-1.2	-10.4	x
O=C(N/N=C\C=C\c1ccc(Br)cc1)c1ccc2c(c1)OCO2	94.9*	0.6	4.5	56.6*	97.8*	93.5*	-3.5	-2.6
Cn1cnc(C(=O)N2CCN(c3ccccc3)CC2)c1C(=O)N1CCN(c2ccccc2)CC1	96.3*	3.5	0.9	-2.2	-1.4	84.4*	-16.4	-11.8
O=C(CNS(=O)(=O)c1ccc(Br)cc1Cl)OCC(=O)N1CCCC1=O	2.8	-3.0	-3.2	-1.8	-0.7	-11.1	-13.7	x
CC1=NN(c2ccc(Cl)c(C(=O)O)c2)C(=O)C1	75.4*	2.1	-0.8	8.0	9.2	53.1*	-8.5	9.5*
O=C1CC(c2ccco2)CC(O)=C1C=Nc1cc(Cl)ccc1Cl (stereo not drawn)	-3.9	2.9	1.3	1.9	2.2	x	x	x
CC1=C(C(=O)NC2CCCc3c2cnn3-c2cccc(C)c2C)OCCO1 (stereo not drawn)	-6.1	5.2	-7.2	0.4	0.6	x	x	x
